These results are taken from ChEMBL document CHEMBL4311941, “Development of Multifunctional Histone Deacetylase 6 Degraders with Potent Antimyeloma Activity” (J Med Chem, 2019).

The structures appear in SMILES notation. Activity calls are given as the source filed them. The calls are words filed in the database; no cut-off is given here.

Test [1] has as its target T1, Cereblon/Ikaros (Homo sapiens) (UniProt Q96SW2+Q13422). Kind of test: Protac activity at CRBN/IKZF1 in human MM1S cells assessed as IKZF1 degradation at 100 nM measured after 4 hrs by Western blot analysis. It counts as cell-based.
The target in test [2] is T2, Protein cereblon/Protein deacetylase HDAC6 (Homo sapiens, UniProt Q9UBN7+Q96SW2). Kind of test: Protac activity at CRBN/HDAC6 in human A431 cells assessed as HDAC6 degradation up to 10 uM incubated for 6 hrs by Western blot analysis. It counts as cell-based.
T2 sequence (Q96SW2 whole entry, looked up): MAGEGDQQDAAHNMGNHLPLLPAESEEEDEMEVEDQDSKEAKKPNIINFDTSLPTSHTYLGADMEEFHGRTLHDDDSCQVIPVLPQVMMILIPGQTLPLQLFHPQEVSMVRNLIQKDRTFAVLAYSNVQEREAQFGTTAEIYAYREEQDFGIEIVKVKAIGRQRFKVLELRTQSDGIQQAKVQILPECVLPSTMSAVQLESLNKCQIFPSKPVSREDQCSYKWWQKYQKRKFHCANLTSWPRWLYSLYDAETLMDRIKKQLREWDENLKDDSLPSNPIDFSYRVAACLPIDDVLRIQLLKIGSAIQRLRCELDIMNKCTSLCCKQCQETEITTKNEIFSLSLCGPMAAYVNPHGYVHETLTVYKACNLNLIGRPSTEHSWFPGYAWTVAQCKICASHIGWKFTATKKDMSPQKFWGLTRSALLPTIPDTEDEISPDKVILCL
T2 sequence (Q9UBN7 whole entry, looked up): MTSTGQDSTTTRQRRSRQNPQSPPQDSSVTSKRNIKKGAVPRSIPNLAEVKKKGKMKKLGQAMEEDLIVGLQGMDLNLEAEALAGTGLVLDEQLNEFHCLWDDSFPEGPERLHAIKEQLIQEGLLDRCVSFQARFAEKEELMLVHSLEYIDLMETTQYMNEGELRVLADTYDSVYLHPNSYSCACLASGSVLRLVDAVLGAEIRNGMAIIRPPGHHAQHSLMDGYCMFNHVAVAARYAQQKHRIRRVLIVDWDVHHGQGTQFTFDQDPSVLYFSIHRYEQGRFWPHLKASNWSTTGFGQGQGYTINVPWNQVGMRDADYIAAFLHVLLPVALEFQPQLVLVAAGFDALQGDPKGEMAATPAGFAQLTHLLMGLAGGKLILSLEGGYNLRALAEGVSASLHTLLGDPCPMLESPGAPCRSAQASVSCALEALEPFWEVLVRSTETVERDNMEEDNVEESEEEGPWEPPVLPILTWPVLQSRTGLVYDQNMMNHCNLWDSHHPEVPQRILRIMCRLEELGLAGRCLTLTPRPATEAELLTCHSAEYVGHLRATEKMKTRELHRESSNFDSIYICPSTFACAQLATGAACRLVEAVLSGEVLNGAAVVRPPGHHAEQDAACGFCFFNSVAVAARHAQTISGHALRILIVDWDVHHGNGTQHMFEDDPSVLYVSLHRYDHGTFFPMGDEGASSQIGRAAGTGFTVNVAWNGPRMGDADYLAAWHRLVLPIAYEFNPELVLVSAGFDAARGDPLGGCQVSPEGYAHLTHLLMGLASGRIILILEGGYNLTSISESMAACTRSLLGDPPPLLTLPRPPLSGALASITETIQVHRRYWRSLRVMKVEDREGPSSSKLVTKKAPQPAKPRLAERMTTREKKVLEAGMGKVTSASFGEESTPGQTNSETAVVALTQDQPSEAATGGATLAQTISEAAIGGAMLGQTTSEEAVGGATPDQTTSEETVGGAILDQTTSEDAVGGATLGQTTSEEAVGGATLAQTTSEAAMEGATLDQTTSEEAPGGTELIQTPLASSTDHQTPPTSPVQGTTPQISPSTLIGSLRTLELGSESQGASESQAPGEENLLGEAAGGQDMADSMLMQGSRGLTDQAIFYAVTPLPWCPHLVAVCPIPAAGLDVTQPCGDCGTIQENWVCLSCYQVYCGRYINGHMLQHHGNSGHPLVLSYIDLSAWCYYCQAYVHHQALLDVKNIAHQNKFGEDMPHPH
A further test addresses Histone deacetylase 5 (Homo sapiens, UniProt Q9UQL6). As to the kind of experiment: Inhibition of human N-terminal tagged human HDAC5 expressed in HEK293T/17 using Boc-[TFA-Lys]-AMC as substrate preincubated for 10 mins followed by substrate addition and measured after 60 mins by fluorescence assay.
Another test deals with T3, Histone deacetylase 11 (Homo sapiens, UniProt Q96DB2).
T3 sequence (Q96DB2 whole entry): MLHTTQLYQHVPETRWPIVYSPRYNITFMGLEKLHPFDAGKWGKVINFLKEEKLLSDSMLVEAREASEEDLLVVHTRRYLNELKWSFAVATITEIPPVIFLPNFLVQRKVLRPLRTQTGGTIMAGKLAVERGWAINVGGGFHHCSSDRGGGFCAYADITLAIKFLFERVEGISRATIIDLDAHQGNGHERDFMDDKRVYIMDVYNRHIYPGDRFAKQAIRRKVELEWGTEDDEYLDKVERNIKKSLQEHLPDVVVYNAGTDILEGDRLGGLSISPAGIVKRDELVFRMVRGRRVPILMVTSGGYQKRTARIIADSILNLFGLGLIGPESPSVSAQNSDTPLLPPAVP
As to the kind of experiment: Inhibition of human N-terminal tagged human HDAC11 expressed in HEK293T/17 using Boc-[TFA-Lys]-AMC as substrate preincubated for 10 mins followed by substrate addition and measured after 60 mins by fluorescence assay.

For test [3], the target named is T1, Cereblon/Ikaros (Homo sapiens). Kind of test: Protac activity at CRBN/IKZF1 in human MM1S cells assessed as IKZF1 degradation at 100 nM measured after 6 hrs in presence of NAE inhibitor MLN 4924 by Western blot analysis. In kind it is cell-based. In short, it runs like this:
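MM1S cells seeded at 1 × 10^6 per well overnight. Pretreated 1 h with pomalidomide, Next-A, MLN 4924 or DMSO, then given 100 nM degrader or DMSO for 6 h. Lysed in RIPA with protease inhibitors, 10−40 μg protein run on SDS-PAGE and transferred to PVDF. Blots probed for IKZF1/IKZF3, detected by ECL and quantified by densitometry.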
In general terms: In western blotting, separated proteins are transferred to a membrane and probed.

For test [4], the target named is T2, Protein cereblon/Protein deacetylase HDAC6. As to the kind of experiment: Protac activity at CRBN/HDAC6 in human MM1S cells assessed as HDAC6 degradation at 100 nM measured after 6 hrs in presence of proteasome inhibitor bortezomib by Western blot analysis. It counts as cell-based.
The target in test [5] is Protein cereblon/Histone deacetylase 4 (Homo sapiens) (UniProt P56524+Q96SW2). Kind of test: Protac activity at CRBN/HDAC4 in human MM1S cells assessed as HDAC4 degradation at 100 nM measured after 6 hrs in presence of proteasome inhibitor MG132 by Western blot analysis. It counts as cell-based.
Sequence of Protein cereblon/Histone deacetylase 4 (Homo sapiens) (P56524 whole entry, looked up): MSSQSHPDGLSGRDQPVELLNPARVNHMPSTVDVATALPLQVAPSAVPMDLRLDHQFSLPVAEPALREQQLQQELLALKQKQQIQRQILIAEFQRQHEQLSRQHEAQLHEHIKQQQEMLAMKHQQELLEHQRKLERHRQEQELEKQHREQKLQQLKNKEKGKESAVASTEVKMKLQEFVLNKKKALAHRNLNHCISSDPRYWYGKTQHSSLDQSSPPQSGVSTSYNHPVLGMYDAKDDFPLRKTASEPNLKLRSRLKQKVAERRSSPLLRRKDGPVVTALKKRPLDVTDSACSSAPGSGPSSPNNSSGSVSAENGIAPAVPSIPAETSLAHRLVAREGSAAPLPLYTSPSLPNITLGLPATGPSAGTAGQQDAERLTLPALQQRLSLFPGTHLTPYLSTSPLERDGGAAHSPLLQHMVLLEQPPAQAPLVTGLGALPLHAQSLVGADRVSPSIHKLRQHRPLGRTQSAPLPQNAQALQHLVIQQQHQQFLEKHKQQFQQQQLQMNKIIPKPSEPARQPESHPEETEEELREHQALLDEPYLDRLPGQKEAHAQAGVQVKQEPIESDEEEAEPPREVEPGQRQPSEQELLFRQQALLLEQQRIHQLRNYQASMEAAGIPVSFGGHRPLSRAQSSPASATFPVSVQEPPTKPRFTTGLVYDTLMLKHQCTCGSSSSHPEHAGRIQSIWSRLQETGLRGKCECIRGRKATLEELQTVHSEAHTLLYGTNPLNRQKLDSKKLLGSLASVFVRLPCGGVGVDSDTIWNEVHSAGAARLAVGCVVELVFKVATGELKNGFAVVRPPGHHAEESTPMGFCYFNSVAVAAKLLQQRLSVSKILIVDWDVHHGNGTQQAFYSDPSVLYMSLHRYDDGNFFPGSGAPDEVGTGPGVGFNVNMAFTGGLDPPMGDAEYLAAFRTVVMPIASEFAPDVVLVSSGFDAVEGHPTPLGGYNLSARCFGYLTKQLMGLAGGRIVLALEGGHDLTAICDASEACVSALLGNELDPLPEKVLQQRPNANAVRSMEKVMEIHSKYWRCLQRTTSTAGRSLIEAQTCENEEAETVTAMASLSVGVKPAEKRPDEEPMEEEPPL
Sequence of Protein cereblon/Histone deacetylase 4 (Homo sapiens) (Q96SW2 whole entry, looked up): as the sequence (Q96SW2 whole entry, looked up) above
The target in test [6] is Protein cereblon/Histone deacetylase 1 (Homo sapiens) (UniProt Q13547+Q96SW2). As to the kind of experiment: Protac activity at CRBN/HDAC1 in human MM1S cells assessed as HDAC1 degradation at 100 nM measured after 6 hrs in presence of proteasome inhibitor MG132 by Western blot analysis. It counts as cell-based.
Sequence of Protein cereblon/Histone deacetylase 1 (Homo sapiens) (Q13547 whole entry, looked up): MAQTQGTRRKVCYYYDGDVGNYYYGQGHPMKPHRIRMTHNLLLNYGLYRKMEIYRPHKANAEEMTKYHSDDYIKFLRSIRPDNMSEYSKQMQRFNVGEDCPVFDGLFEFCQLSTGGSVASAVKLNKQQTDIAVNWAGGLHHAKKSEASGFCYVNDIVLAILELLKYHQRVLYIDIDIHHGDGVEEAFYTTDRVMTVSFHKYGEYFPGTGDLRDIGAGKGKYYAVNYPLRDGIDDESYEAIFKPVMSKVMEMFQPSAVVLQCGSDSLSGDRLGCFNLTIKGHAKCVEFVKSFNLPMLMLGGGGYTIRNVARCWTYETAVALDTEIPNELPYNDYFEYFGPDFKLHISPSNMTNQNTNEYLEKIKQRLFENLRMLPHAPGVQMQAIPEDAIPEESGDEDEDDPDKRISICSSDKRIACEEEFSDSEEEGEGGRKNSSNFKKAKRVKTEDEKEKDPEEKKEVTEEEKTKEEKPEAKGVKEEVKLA
Sequence of Protein cereblon/Histone deacetylase 1 (Homo sapiens) (Q96SW2 whole entry, looked up): as the sequence (Q96SW2 whole entry, looked up) above
A further test concerns MM1.S. As to the kind of experiment: Antiproliferative activity against human MM1S cells assessed as reduction in cell viability measured after 72 hrs by resazurin dye based assay relative to control. In kind it is functional. In short, it runs like this:
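MM1S cells seeded at 1 × 10^4 per well, left overnight, then given compound or DMSO vehicle (added as 5× dosing medium) for 72 h at 37 °C, 5% CO2. Resazurin added (10× solution, 1 mg/mL), then incubated overnight at 37 °C. OD read at 570 and 600 nm. Viability is relative to vehicle, n = 3. Curves fitted as [inhibitor] vs response (three parameters); test range 0.3 nM–3 μM.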
(In general: Alamar Blue is a resazurin reagent that responds to reducing activity.)

Sequence of Histone deacetylase 5 (Q9UQL6 whole entry): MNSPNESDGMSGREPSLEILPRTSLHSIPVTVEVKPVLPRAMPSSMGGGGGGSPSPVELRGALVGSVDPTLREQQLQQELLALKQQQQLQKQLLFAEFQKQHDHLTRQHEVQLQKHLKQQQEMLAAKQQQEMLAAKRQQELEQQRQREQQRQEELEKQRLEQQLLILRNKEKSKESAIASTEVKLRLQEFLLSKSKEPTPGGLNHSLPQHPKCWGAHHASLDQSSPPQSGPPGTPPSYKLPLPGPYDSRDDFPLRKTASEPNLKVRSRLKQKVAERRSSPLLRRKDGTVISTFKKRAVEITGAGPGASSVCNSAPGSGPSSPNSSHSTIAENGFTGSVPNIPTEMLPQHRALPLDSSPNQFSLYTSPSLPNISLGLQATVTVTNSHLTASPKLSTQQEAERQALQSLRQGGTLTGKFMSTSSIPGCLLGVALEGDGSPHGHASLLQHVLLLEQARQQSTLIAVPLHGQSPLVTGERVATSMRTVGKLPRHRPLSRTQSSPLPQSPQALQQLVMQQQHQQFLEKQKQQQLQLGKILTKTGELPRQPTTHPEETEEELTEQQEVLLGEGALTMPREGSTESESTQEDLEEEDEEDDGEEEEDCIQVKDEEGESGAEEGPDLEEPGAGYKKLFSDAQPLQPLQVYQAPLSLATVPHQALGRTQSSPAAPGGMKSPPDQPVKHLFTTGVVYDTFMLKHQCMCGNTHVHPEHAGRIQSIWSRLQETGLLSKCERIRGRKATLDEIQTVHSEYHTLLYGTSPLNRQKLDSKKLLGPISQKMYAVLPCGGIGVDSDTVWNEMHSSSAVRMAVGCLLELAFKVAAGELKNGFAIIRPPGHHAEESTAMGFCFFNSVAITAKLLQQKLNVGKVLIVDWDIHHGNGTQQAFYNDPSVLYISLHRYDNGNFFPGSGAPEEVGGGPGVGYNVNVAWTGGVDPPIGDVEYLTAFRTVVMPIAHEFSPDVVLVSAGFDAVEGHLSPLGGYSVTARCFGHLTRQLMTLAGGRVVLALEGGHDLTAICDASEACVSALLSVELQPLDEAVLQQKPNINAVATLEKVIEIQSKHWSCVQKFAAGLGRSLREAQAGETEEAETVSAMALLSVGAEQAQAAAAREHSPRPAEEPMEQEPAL

In the case of `CCCCN(Cc1ccc(C(=O)NO)cc1)C(=O)Nc1ccc(OCCCCCn2cc(CNc3cccc4c3C(=O)N(C3CCC(=O)NC3=O)C4=O)nn2)cc1` (centres undefined), the result in test [1] and in [2] was Active. In addition, the IC50 against Histone deacetylase 5 and against Histone deacetylase 11 was 0.3 to 30 µM each time. Also, the result in test [3], in [4], in test [5] and in test [6] was inactive. The Imax with MM1.S is listed as 63.1%.

Usually IC50 stands for the concentration needed to halve the response being measured. A higher IC50 goes with weaker potency.
